The text below walks through data of ChEMBL document CHEMBL1165892, “Cell cycle disruption and apoptotic activity of 3-aminothiazolo[3,2-a]benzimidazole-2-carbonitrile and its homologues” (2010).

Assay [1] deals with MDA-MB-231. The assay is described as follows: Antiproliferative activity against human MDA-MB-231 cells at 100 uM after 48 hrs.
Assay [2] deals with MDA-MB-231. The assay is described as follows: Cell cycle arrest in human MDA-MB-231 cells decrease of cells at G1 phase at 100 uM after 24 to 72 hrs using propidium staining by flow cytometry. In kind it is functional, cell-based. The method, boiled down: (§1)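 MDA-MB-231 cells were grown in RPMI 1640 with 100 ml/l FBS, 100 U/ml penicillin and 100 U/ml streptomycin. They were seeded in 60 mm dishes and held 24 h at 37 °C in humidified 50 ml/l CO₂. Cells were exposed for 24, 48 or 72 h, then resuspended in 50 mM Na citrate with propidium iodide for 30 min. DNA content was read by flow cytometry and phase percentages derived from histograms. Data are representative of three independent experiments.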
(In general: Flow cytometry measures light scatter and fluorescence of single cells or particles in a stream.)

Assay [3] has as its system MDA-MB-231. Nature of the assay: Cell cycle arrest in human MDA-MB-231 cells assessed as accumulation at G2/M phase at 100 uM after 24 hrs using propidium staining by flow cytometry. It is filed as functional. The method, boiled down: as §1
Assay [4] has as its system MDA-MB-231. The assay is described as follows: Cell cycle arrest in human MDA-MB-231 cells assessed as accumulation at G2/M phase at 100 uM after 72 hrs using propidium staining by flow cytometry. In kind it is functional. The procedure, abridged:
as §1

Assay [5] relates to MDA-MB-231. The assay is described as follows: Cell cycle arrest in human MDA-MB-231 cells assessed as accumulation at S phase at 100 uM after 24 to 72 hrs using propidium staining by flow cytometry. In kind it is functional, cell-based. The procedure, abridged: as §1
The subject of assay [6] is MDA-MB-231. Nature of the assay: Induction of apoptosis in human MDA-MB-231 cells at 100 uM after 72 hrs using annexin V staining by flow cytometry. It is filed as functional. The procedure, abridged:
(§2)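 MDA-MB-231 cells were cultured in RPMI 1640 with 100 ml/l FBS and penicillin/streptomycin, then exposed for 24, 48 or 72 h. Harvested cells were stained with annexin V-FITC plus PI using a commercial kit per the manufacturer. Flow cytometry read emission at 530 and […], 10,000 cells per determination. Quadrants scored normal, early apoptotic, late apoptotic and necrotic cells. Results are representative of three experiments.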

Assay [7] has as its system MDA-MB-231. Nature of the assay: Induction of apoptosis in human MDA-MB-231 cells at 100 uM after 48 hrs using annexin V staining by flow cytometry. In kind it is functional. The procedure, abridged: as §2
The subject of assay [8] is MDA-MB-231. The assay is described as follows: Induction of apoptosis in human MDA-MB-231 cells at 100 uM after 24 hrs using annexin V staining by flow cytometry. It is filed as functional. The method, boiled down:
as §2

In assay [9] the test system is MDA-MB-231. Nature of the assay: Induction of apoptosis in human MDA-MB-231 cells at 100 uM using annexin V staining by flow cytometry. It is filed as functional, cell-based. The settings on record: TDE = time-dependent effect. The method, boiled down: as §2
The test system of assay [10] is MDA-MB-231. Nature of the assay: Cell cycle arrest in human MDA-MB-231 cells assessed as accumulation at G2/M phase at 100 uM after 48 hrs using propidium staining by flow cytometry. In kind it is functional. The method, boiled down: as §1

Active and inactive are the calls of the source. The rule behind the calls is not given here.

In the case of `CC(=O)Nc1c(C#N)sc2nc3ccccc3n12`, the result with MDA-MB-231 [1], in the assay with MDA-MB-231 [2] and with MDA-MB-231 [5] was Active. Besides, the Activity in the assay with MDA-MB-231 [3] was 42%; with MDA-MB-231 [4], 45.79%; in the assay on MDA-MB-231 [6], 80%; in the assay with MDA-MB-231 [7], 54.59%; with MDA-MB-231 [8], 23.77%; in the assay on MDA-MB-231 [9], “tde”. The Activity in the assay on MDA-MB-231 [10] was 46.22%.
